Laboratory results taken from PMC2975065 (Journal of molecular biology, 2010).
Where two headings read alike, the source gives them in different places.

How the values were obtained:
[1] = biological target: DiscI (Discoidin I, isoform A) (Dictyostelium discoideum, UniProt P02886, S2A); assay: Isothermal titration microcalorimetry; assay type: binding; conditions: ITC; for n (stoichiometry, fitted): n fitted to the curve for high affinity ligands
DiscII (Discoidin II) [2] = biological target: T1, DiscII (Discoidin II) (Dictyostelium discoideum, UniProt P42530); conditions: ITC, taken from ref [29]; cited from earlier work
T1 sequence (P42530 1-257): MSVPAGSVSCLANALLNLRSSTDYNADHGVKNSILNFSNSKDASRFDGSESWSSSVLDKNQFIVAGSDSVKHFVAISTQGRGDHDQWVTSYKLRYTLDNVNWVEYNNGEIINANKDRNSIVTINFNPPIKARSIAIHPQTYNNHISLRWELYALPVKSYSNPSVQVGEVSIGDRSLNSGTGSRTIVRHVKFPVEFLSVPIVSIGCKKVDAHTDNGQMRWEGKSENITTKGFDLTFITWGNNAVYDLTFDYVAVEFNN

DiscII (Discoidin II) [3] = biological target: T1, DiscII (Discoidin II); assay: Isothermal titration microcalorimetry; assay type: binding; conditions: for -TΔS / -ΔG / -ΔH: DiscII, ITC, 25 °C, ligands marked c only one experiment
How it was run: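 Run on a VP-ITC at 25 °C in 20 mM Tris-HCl pH 7.5, 150 mM NaCl, with sugar and protein in the same buffer. Thirty 10 μL injections of 2–40 mM sugar, 5 min apart, went into 0.15 mM lectin in the cell, stirred at 310 rpm. Sugar-into-buffer controls were run. Data were fitted to a single-site model giving Ka and ΔH (n fixed at 1 for weak ligands), with ΔG and ΔS derived. Runs were at least duplicated, or single where material was short.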

DiscI (Discoidin I) = DiscI (Discoidin I) (Dictyostelium discoideum, UniProt P02886, S2A); assay: Glycan microarray analysis of Alexa 488-labelled DiscI; assay type: binding; conditions: DiscI at 0.04 μg ml^-1; printed glycan arrays version 3.1
DiscII (Discoidin II) [4] = biological target: T1, DiscII (Discoidin II); assay: Glycan microarray analysis of Alexa 488-labelled DiscII; assay type: binding; conditions: DiscII at 0.5 μg ml^-1; printed glycan arrays version 3.1
How it was run: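 Recombinant protein labelled with Alexa Fluor 488-TFP following the maker's protocol, then desalted on a polyacrylamide column. Screened on the Consortium for Functional Glycomics printed array v3.1 by the standard procedure, over 0.01–200 μg ml^-1 lectin. Binding read as fluorescence intensity.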

[5] = 20 mM Tris-HCl pH 7.5, 150 mM NaCl, 25 °C, averaged over two or three experiments
[6] = KD, 20 mM Tris-HCl pH 7.5, 150 mM NaCl, 25 °C, averaged over two or three experiments

Chain of DiscI (Discoidin I, isoform A) (P02886 whole entry S2A, canonical isoform): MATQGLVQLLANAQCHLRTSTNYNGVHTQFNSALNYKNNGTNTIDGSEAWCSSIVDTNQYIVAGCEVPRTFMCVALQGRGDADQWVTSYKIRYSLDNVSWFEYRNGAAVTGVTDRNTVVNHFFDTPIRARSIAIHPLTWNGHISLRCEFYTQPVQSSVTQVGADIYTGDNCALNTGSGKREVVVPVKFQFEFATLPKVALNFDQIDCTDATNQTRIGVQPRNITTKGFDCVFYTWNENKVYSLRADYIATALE
Chain of DiscI (Discoidin I) (P02886 whole entry S2A): as the sequence (P02886 whole entry S2A, canonical isoform) above

Structure (SMILES)	Kd [1, 5] [mM]	-TΔS ([1]; 25 °C) [kcal/mol]	-ΔG ([1]; 25 °C) [kcal/mol]	-ΔH ([1]; 25 °C) [kcal/mol]	Kd [1, 6] [mM]	Kd (DiscII (Discoidin II) [3]) [mM]	-TΔS (DiscII (Discoidin II) [3]) [kcal/mol]	-ΔG (DiscII (Discoidin II) [3]) [kcal/mol]	Kd ([1]; Kd) [mM]	binding on glycan array (fluorescence intensity, in words) (DiscI (Discoidin I))	further results
CC(=O)N[C@H]1C(O)O[C@H](CO)[C@H](O)[C@@H]1O (mixture of isomers) [GalNAc, N-acetylgalactosamine]	0.302 ± 0.027	3.18 ± 1.43	4.78 ± 0.048	7.98 ± 1.39							Kd [1]: 0.3 mM; -TΔS (DiscII (Discoidin II) [2]): 0.837 kcal/mol; -ΔG (DiscII (Discoidin II) [2]): 4.02 kcal/mol; -ΔH (DiscII (Discoidin II) [2]): 4.85 kcal/mol; Kd (DiscII (Discoidin II) [2]): 1.11 mM
CC(=O)N[C@H]1C(O)O[C@H](CO)[C@@H](O[C@@H]2O[C@H](CO)[C@H](O)[C@H](O)[C@H]2O)[C@@H]1O (stereo partly drawn) [Gal1β1-4GlcNAc (LacNAc), Galβ1-4GlcNAc]		5.57 ± 0.478	3.59 ± 0.048	9.18 ± 0.526	2.39 ± 0.17	1.22 ± 0.023	4.9 ± 0.096	3.99 ± 0.12			Kd (in words) [1]: millimolar range
CC(=O)N[C@H]1C(O)O[C@H](CO)[C@H](O)[C@@H]1O[C@@H]1O[C@H](CO)[C@H](O)[C@H](O)[C@H]1O (stereo partly drawn) [Gal1β-3GalNAc, Galβ1-3GalNAc]		4.66 ± 0.359	6.24 ± 0.096	10.9 ± 0.263	0.0272 ± 0.0046	1.38	6.21	3.9	0.027	binds	increase in DiscI affinity when compared to GalNAc monosaccharide [1]: tenfold increase; n (stoichiometry, fitted) [1]: 1.03± 0.01; -ΔH (DiscII (Discoidin II) [3]): 10.1 kcal/mol
CC(=O)N[C@H]1[C@H](O[C@H]2[C@@H](O)[C@@H](CO)OC(O)[C@@H]2O)O[C@H](CO)[C@H](O)[C@@H]1O (stereo partly drawn) [GalNAcβ1-3Gal]		6.886 ± 0.669	5.86 ± 0.072	12.7 ± 0.693	0.0494 ± 0.0015	1.11	6.88	4.02	~0.05	less strongly	increase in DiscI affinity when compared to GalNAc monosaccharide [1]: tenfold increase; n (stoichiometry, fitted) [1]: 0.81 ± 0.01; -ΔH (DiscII (Discoidin II) [3]): 10.9 kcal/mol
O=C[C@H](O)[C@@H](O)[C@@H](O)[C@H](O)CO [Galactose, galactose]		4.09 ± 1.79	3.3 ± 0.024	7.41 ± 1.77	3.77 ± 0.2				3 to 4		
CC(=O)N[C@H]1[C@H](OC[C@H]2OC(O)[C@H](NC(C)=O)[C@@H](O)[C@H]2O)O[C@H](CO)[C@@H](O[C@@H]2O[C@H](CO)[C@H](O)[C@H](O)[C@H]2O)[C@@H]1O (stereo partly drawn) [Galβ1-4GlcNAcβ1-6GalNAc (n° 149), Galβ1-4GlcNAcβ1-6GalNAc]											binding on glycan array (fluorescence intensity, in words) (DiscII (Discoidin II) [4]): highest affinity
CC(=O)NC1C(OC2C(O)C(CO)OC(O)C2NC(C)=O)OC(CO)C(O)C1O (stereo not drawn) [GlcNAcβ1-3GalNAc (n° 159), GlcNAcβ1-3GalNAc]										binds	
CO[C@H]1O[C@H](CO)[C@H](O)[C@H](O)[C@H]1O [αMeGalactoside]	8.39 ± 0.7	7.29 ± 1.46	2.82 ± 0.048	10.1 ± 1.41							
COC1OC(CO)C(O)C(O)C1O (stereo not drawn) [βMeGalactoside, β–Methyl-galactoside]	2.96 ± 0.27	6.19 ± 0.526	3.44 ± 0.048	9.63 ± 0.574							-TΔS (DiscII (Discoidin II) [2]): 1.6 kcal/mol; -ΔG (DiscII (Discoidin II) [2]): 4.16 kcal/mol; -ΔH (DiscII (Discoidin II) [2]): 5.81 kcal/mol; Kd (DiscII (Discoidin II) [2]): 0.952 mM
